From ChEMBL document CHEMBL1255446, “Combinations of mutations in the connection domain of human immunodeficiency virus type 1 reverse transcriptase: assessing the impact on nucleoside and nonnucleoside reverse transcriptase inhibitor resistance” (2010)

Columns and labels:
Format in all cases: functional
[1] = system: Human immunodeficiency virus 1; experiment: Antiviral activity against HIV1 with RT connection domain Y181C/N348I mutant transfected in HEK293 cells assessed as inhibition of viral replication relative to HIV1 NL4-3
Outline: (§1)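 Single-replication-cycle (PhenoSense) assay. Site-directed mutant RT pseudoviruses were made by cotransfecting 293 cells with RTV plasmid plus an amphotropic MLV Env plasmid, harvested at 48 h, and used to infect fresh 293 cells. Serial drug dilutions were added before infection. Luciferase was read ~72 h post-infection, % inhibition was computed, and EC50 was taken from the curves. Values are fold change versus NL4-3 reference run in the same experiment.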

[2] = system: Human immunodeficiency virus 1; experiment: Antiviral activity against HIV1 with RT connection domain T369V mutant transfected in HEK293 cells assessed as inhibition of viral replication relative to HIV1 NL4-3; outline: as §1
[3] = system: Human immunodeficiency virus 1; experiment: Antiviral activity against HIV1 with RT connection domain G190A/T369I mutant transfected in HEK293 cells assessed as inhibition of viral replication relative to HIV1 NL4-3; outline: as §1
[4] = system: Human immunodeficiency virus 1; experiment: Antiviral activity against HIV1 with RT connection domain T369I mutant transfected in HEK293 cells assessed as inhibition of viral replication relative to HIV1 NL4-3; outline: as §1
[5] = system: Human immunodeficiency virus 1; experiment: Antiviral activity against HIV1 with RT connection domain K103N/T369I mutant transfected in HEK293 cells assessed as inhibition of viral replication relative to HIV1 NL4-3; outline: as §1
[6] = system: Human immunodeficiency virus 1; experiment: Antiviral activity against HIV1 with RT connection domain Y181C/T369I mutant transfected in HEK293 cells assessed as inhibition of viral replication relative to HIV1 NL4-3; outline: as §1
[7] = system: Human immunodeficiency virus 1; experiment: Antiviral activity against HIV1 with RT connection domain G190S mutant transfected in HEK293 cells assessed as inhibition of viral replication relative to HIV1 NL4-3; outline: as §1
[8] = system: Human immunodeficiency virus 1; experiment: Antiviral activity against HIV1 with RT connection domain Y181C/T369I/N348I mutant transfected in HEK293 cells assessed as inhibition of viral replication relative to HIV1 NL4-3; outline: as §1
[9] = system: Human immunodeficiency virus 1; experiment: Antiviral activity against HIV1 with RT connection domain L100I/T369I mutant transfected in HEK293 cells assessed as inhibition of viral replication relative to HIV1 NL4-3; outline: as §1
[10] = system: Human immunodeficiency virus 1; experiment: Antiviral activity against HIV1 with RT connection domain L100I/T369I/N348I mutant transfected in HEK293 cells assessed as inhibition of viral replication relative to HIV1 NL4-3; outline: as §1
[11] = system: Human immunodeficiency virus 1; experiment: Antiviral activity against HIV1 with RT connection domain T369I/N348I mutant transfected in HEK293 cells assessed as inhibition of viral replication relative to HIV1 NL4-3; outline: as §1
[12] = system: Human immunodeficiency virus 1; experiment: Antiviral activity against HIV1 with RT connection domain L100I/N348I mutant transfected in HEK293 cells assessed as inhibition of viral replication relative to HIV1 NL4-3; outline: as §1
[13] = system: Human immunodeficiency virus 1; experiment: Antiviral activity against HIV1 with RT connection domain G190A/T369I/N348I mutant transfected in HEK293 cells assessed as inhibition of viral replication relative to HIV1 NL4-3; outline: as §1
[14] = system: Human immunodeficiency virus 1; experiment: Antiviral activity against HIV1 with RT connection domain Y181C mutant transfected in HEK293 cells assessed as inhibition of viral replication relative to HIV1 NL4-3; outline: as §1
[15] = system: Human immunodeficiency virus 1; experiment: Antiviral activity against HIV1 with RT connection domain G190S/N348I mutant transfected in HEK293 cells assessed as inhibition of viral replication relative to HIV1 NL4-3; outline: as §1
[16] = system: Human immunodeficiency virus 1; experiment: Antiviral activity against HIV1 with RT connection domain G190A mutant transfected in HEK293 cells assessed as inhibition of viral replication relative to HIV1 NL4-3; outline: as §1
[17] = system: Human immunodeficiency virus 1; experiment: Antiviral activity against HIV1 with RT connection domain K103N mutant transfected in HEK293 cells assessed as inhibition of viral replication relative to HIV1 NL4-3; outline: as §1
[18] = system: Human immunodeficiency virus 1; experiment: Antiviral activity against HIV1 with RT connection domain N348I mutant transfected in HEK293 cells assessed as inhibition of viral replication relative to HIV1 NL4-3; outline: as §1
[19] = system: Human immunodeficiency virus 1; experiment: Antiviral activity against HIV1 with RT connection domain G190S/T369I mutant transfected in HEK293 cells assessed as inhibition of viral replication relative to HIV1 NL4-3; outline: as §1
[20] = system: Human immunodeficiency virus 1; experiment: Antiviral activity against HIV1 with RT connection domain G190A/N348Ib mutant transfected in HEK293 cells assessed as inhibition of viral replication relative to HIV1 NL4-3; outline: as §1
[21] = system: Human immunodeficiency virus 1; experiment: Antiviral activity against HIV1 with RT connection domain K103N/N348I mutant transfected in HEK293 cells assessed as inhibition of viral replication relative to HIV1 NL4-3; outline: as §1
[22] = system: Human immunodeficiency virus 1; experiment: Antiviral activity against HIV1 with RT connection domain L100I mutant transfected in HEK293 cells assessed as inhibition of viral replication relative to HIV1 NL4-3; outline: as §1
[23] = system: Human immunodeficiency virus 1; experiment: Antiviral activity against HIV1 with RT connection domain G190S/T369I/N348I mutant transfected in HEK293 cells assessed as inhibition of viral replication relative to HIV1 NL4-3; outline: as §1
[24] = system: Human immunodeficiency virus 1; experiment: Antiviral activity against HIV1 with RT connection domain K103N/T369I/N348I mutant transfected in HEK293 cells assessed as inhibition of viral replication relative to HIV1 NL4-3; outline: as §1

SMILES	fold change (FC) [1]	fold change (FC) [2]	fold change (FC) [3]	fold change (FC) [4]	fold change (FC) [5]	fold change (FC) [6]	fold change (FC) [7]	fold change (FC) [8]	fold change (FC) [9]	fold change (FC) [10]	fold change (FC) [11]	fold change (FC) [12]	fold change (FC) [13]	fold change (FC) [14]	fold change (FC) [15]	fold change (FC) [16]	fold change (FC) [17]	fold change (FC) [18]	fold change (FC) [19]	fold change (FC) [20]	other results
CC(C)Nc1cccnc1N1CCN(C(=O)c2cc3cc(NS(C)(=O)=O)ccc3[nH]2)CC1 [DELAVIRDINE]	>250	5.5	1.2	5.2	>250	>250	0.3	>250	49.7	>250	29.8	90.7	5.9	44.7	0.9	0.3	75.7	3.4	0.6	1.1	fold change (FC) [21]: >250; fold change (FC) [22]: 34; fold change (FC) [23]: 6.9; fold change (FC) [24]: >250
O=C1Nc2ccc(Cl)cc2[C@@](C#CC2CC2)(C(F)(F)F)O1 [EFAVIRENZ]	3.2	3.1	33.7	2.4	164.1	4	63	17	13.6	137.7	8.1	16	>700	1.7	>700	5.2	21.3	1.9	>700	26	fold change (FC) [21]: 115; fold change (FC) [22]: 9; fold change (FC) [23]: >700; fold change (FC) [24]: >700
Cc1cn([C@H]2C[C@H](N=[N+]=[N-])[C@@H](CO)O2)c(=O)[nH]c1=O [ZIDOVUDINE]	0.7	2.1	1.7	2.7	2.3	0.9	0.8	2.2	0.2	0.5	5.4	0.3	4.2	0.3	1.7	1.1	1.1	2.4	0.7	2	fold change (FC) [21]: 2.6; fold change (FC) [22]: 0.1; fold change (FC) [23]: 5.8; fold change (FC) [24]: 7.9
Cc1ccnc2c1NC(=O)c1cccnc1N2C1CC1 [NEVIRAPINE]	>400	9.2	>400	8.4	>400	>400	145	>400	4.8	56.3	58.6	5.3	>400	317	>400	127.7	81	4.1	>400	>400	fold change (FC) [21]: >400; fold change (FC) [22]: 2.1; fold change (FC) [23]: >400; fold change (FC) [24]: >400
